{"source": "ChEMBL document CHEMBL1671864", "about": "“First assessment in humans of the safety, tolerability, pharmacokinetics, and ex vivo pharmacodynamic antimalarial activity of the new artemisinin derivative artemisone” (Antimicrob Agents Chemother, 2008)", "key": {"Plasma [1]": {"system": "Plasma", "assay": "Cmax in healthy human plasma assessed as metabolite BAY 78-1789 Cmax at 80 mg, po administered as single ascending doses during 10 hrs overnight fasting state", "format": "ADME, organism-based", "set-up": "dose 80 mg, route oral", "settings": "in vivo", "how_it_was_run": "(§1)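 Healthy Caucasian male volunteers, single oral dose with 240 ml water after a 10-h overnight fast. Heparinised venous blood was drawn predose and at 0.25–14 h. Plasma was stored frozen. Parent drug and metabolites M1–M3 were measured by LC/MS-MS (MRM, deuterated internal standard). Noncompartmental analysis gave Cmax observed, t1/2 = 0.693/kel (terminal regression) and MRT = AUMC/AUC. Values are geometric means.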"}, "Plasma [2]": {"system": "Plasma", "assay": "Half life in healthy human plasma assessed as metabolite BAY 78-1789 Half life at 40 mg, po administered as two 20 mg immediate release tablets daily for 3 days during 10 hrs overnight fasting state measured after 3 day", "format": "ADME, organism-based", "settings": "in vivo, 72 h", "how_it_was_run": "(§2)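 Healthy Caucasian males took tablets once daily for 3 days with 240 ml water after a 10-h fast. Heparinised blood was drawn predose and at 0.25–14 h after the first and last doses. Plasma parent drug and metabolites M1–M3 were measured by LC/MS-MS (MRM, deuterated internal standard). Noncompartmental analysis gave Cmax observed, t1/2 = 0.693/kel and MRT = AUMC/AUC. Values are geometric means.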"}, "Plasma [3]": {"system": "Plasma", "assay": "Ratio of AUC (0 to infinity) for metabolite BAY 78-1789 to AUC (0 to infinity) for compound in healthy human plasma at 80 mg, po administered as single dose for 3 days measured after 3 days", "format": "ADME, organism-based", "settings": "in vivo, 72 h", "how_it_was_run": "(§3)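 Healthy Caucasian men (8 active, 4 placebo per dose) dosed with tablets daily for 3 days after 10-h fast. Plasma sampled 0.25–14 h after first and last doses. Parent and metabolites M1–M3 measured by LC/MS-MS (200 µl plasma). Metabolic ratio is metabolite AUC0-∞ divided by parent AUC0-∞ (log-linear trapezoidal, extrapolated by last concentration/kel). First vs third dose compared by paired t test.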"}, "Plasma [4]": {"system": "Plasma", "assay": "Ratio of AUC (0 to infinity) for metabolite BAY 78-1789 to AUC (0 to infinity) for compound in healthy human plasma at 40 mg, po administered as single dose for 3 days measured after 3 days", "format": "ADME, organism-based", "settings": "in vivo, 72 h", "how_it_was_run": "as §3"}, "Plasma [5]": {"system": "Plasma", "assay": "Tmax in healthy human plasma assessed as metabolite BAY 78-1789 Tmax at 80 mg, po administered as four 20 mg immediate release tablets daily for 3 days during 10 hrs overnight fasting state measured after 1 day", "format": "ADME, organism-based", "settings": "in vivo, 24 h", "how_it_was_run": "(§4)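 Healthy Caucasian men (8 active, 4 placebo per dose) dosed with tablets daily for 3 days after 10-h fast. Lithium-heparin plasma sampled predose and 0.25–14 h after day-1 and day-3 doses, stored frozen. Parent and M1–M3 quantified by LC/MS-MS in positive-ion MRM. Tmax taken directly from observed individual data.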"}, "Plasma [6]": {"system": "Plasma", "assay": "Half life in healthy human plasma assessed as metabolite BAY 78-1789 Half life at 40 mg, po administered as two 20 mg immediate release tablets daily for 3 days during 10 hrs overnight fasting state measured after 1 day", "format": "ADME, organism-based", "settings": "in vivo, 24 h", "how_it_was_run": "as §2"}, "Plasma [7]": {"system": "Plasma", "assay": "Tmax in healthy human plasma assessed as metabolite BAY 78-1789 Tmax at 40 mg, po administered as two 20 mg immediate release tablets daily for 3 days during 10 hrs overnight fasting state measured after 3 day", "format": "ADME, organism-based", "settings": "in vivo, 72 h", "how_it_was_run": "as §4"}, "Plasma [8]": {"system": "Plasma", "assay": "Half-life in healthy human plasma assessed as metabolite BAY 78-1789 half-life at 80 mg, po administered as single ascending doses during 10 hrs overnight fasting state", "format": "ADME, organism-based", "settings": "in vivo", "how_it_was_run": "as §1"}, "Plasma [9]": {"system": "Plasma", "assay": "AUC in healthy human plasma assessed as metabolite BAY 78-1789 AUC at 40 mg, po administered as two 20 mg immediate release tablets daily for 3 days during 10 hrs overnight fasting state measured after 3 day", "format": "ADME, organism-based", "set-up": "time < 10 hr, dose 40 mg, route oral", "settings": "in vivo", "how_it_was_run": "(§5)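 Healthy Caucasian male volunteers took 40 mg (two 20-mg IR tablets) or 80 mg (four tablets) orally once daily for 3 days, with 240 ml water after a 10-h fast. Plasma was sampled predose to 14 h after the first and last doses. M1/M2/M3 were quantified by LC/MS-MS MRM against a D4-labelled internal standard. Cmax was read from observed data and AUC by log-linear trapezoidal rule, noncompartmental, geometric means.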"}, "Plasmodium falciparum": {"system": "Plasmodium falciparum", "assay": "Antimalarial activity against Plasmodium falciparum K1 in human plasma assessed as inhibition of hypoxanthine uptake by intraerythrocytic malaria parasites by hypoxanthine incorporation assay", "format": "functional, organism-based", "how_it_was_run": "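K1 or TM90-C2A parasites were sorbitol-synchronized and cultured in RPMI 1640. Drug was diluted in drug-free human serum (0.04–40 ng/ml) or subject plasma was diluted twofold (8–8,192). Parasites were added at 2% hematocrit, 1% parasitemia (>95% rings), and [3H]hypoxanthine uptake was measured over 48 h. IC50 or ID50 came from concentration or dilution-response curves. Equivalent concentration = ID50 × IC50.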"}, "Plasma [10]": {"system": "Plasma", "assay": "Ratio of AUC (0 to infinity) for metabolite BAY 78-1789 to AUC (0 to infinity) for compound in healthy human plasma at 80 mg, po administered as single dose for 3 days measured after 1 day", "format": "ADME, organism-based", "settings": "in vivo, 24 h", "how_it_was_run": "as §3"}, "Plasma [11]": {"system": "Plasma", "assay": "Cmax in healthy human plasma assessed as metabolite BAY 78-1789 Cmax at 40 mg, po administered as two 20 mg immediate release tablets daily for 3 days during 10 hrs overnight fasting state measured after 1 day", "format": "ADME, organism-based", "set-up": "dose 40 mg, route oral", "settings": "in vivo, 24 h", "how_it_was_run": "as §2"}, "Plasma [12]": {"system": "Plasma", "assay": "AUC (0 to infinity) in healthy human plasma assessed as metabolite BAY 78-1789 AUC (0 to infinity) at 80 mg, po administered as single ascending doses during 10 hrs overnight fasting state", "format": "ADME, organism-based", "set-up": "dose 80 mg, time infinity, route oral", "settings": "in vivo", "how_it_was_run": "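Healthy Caucasian male volunteers, single oral dose of 80 mg as four 20-mg immediate-release tablets, taken with 240 ml water after a 10-h overnight fast. Lithium-heparin venous blood was drawn predose and at 0.25–14 h, and plasma was stored frozen. Metabolites M1/M2/M3 were measured by LC/MS-MS (positive-ion MRM, deuterated internal standard). Noncompartmental analysis, AUC by log-linear trapezoidal rule extrapolated to infinity (Clast/kel), geometric means.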"}, "Plasma [13]": {"system": "Plasma", "assay": "Half life in healthy human plasma assessed as metabolite BAY 78-1789 Half life at 80 mg, po administered as four 20 mg immediate release tablets daily for 3 days during 10 hrs overnight fasting state measured after 3 day", "format": "ADME, organism-based", "settings": "in vivo, 72 h", "how_it_was_run": "as §2"}, "Plasma [14]": {"system": "Plasma", "assay": "Tmax in healthy human plasma assessed as metabolite BAY 78-1789 Tmax at 40 mg, po administered as two 20 mg immediate release tablets daily for 3 days during 10 hrs overnight fasting state measured after 1 day", "format": "ADME, organism-based", "settings": "in vivo, 24 h", "how_it_was_run": "as §4"}, "Plasma [15]": {"system": "Plasma", "assay": "AUC in healthy human plasma assessed as metabolite BAY 78-1789 AUC at 80 mg, po administered as four 20 mg immediate release tablets daily for 3 days during 10 hrs overnight fasting state measured after 3 day", "format": "ADME, organism-based", "set-up": "dose 80 mg, time < 10 hr, route oral", "settings": "in vivo", "how_it_was_run": "as §5"}, "Plasma [16]": {"system": "Plasma", "assay": "Cmax in healthy human plasma assessed as metabolite BAY 78-1789 Cmax at 80 mg, po administered as four 20 mg immediate release tablets daily for 3 days during 10 hrs overnight fasting state measured after 1 day", "format": "ADME, organism-based", "set-up": "dose 80 mg, route oral", "settings": "in vivo, 24 h", "how_it_was_run": "as §2"}, "Plasma [17]": {"system": "Plasma", "assay": "AUC in healthy human plasma assessed as metabolite BAY 78-1789 AUC at 40 mg, po administered as two 20 mg immediate release tablets daily for 3 days during 10 hrs overnight fasting state measured after 1 day", "format": "ADME, organism-based", "set-up": "time < 10 hr, dose 40 mg, route oral", "settings": "in vivo", "how_it_was_run": "as §5"}, "Plasma [18]": {"system": "Plasma", "assay": "Half life in healthy human plasma assessed as metabolite BAY 78-1789 Half life at 80 mg, po administered as four 20 mg immediate release tablets daily for 3 days during 10 hrs overnight fasting state measured after 1 day", "format": "ADME, organism-based", "settings": "in vivo", "how_it_was_run": "as §2"}, "Plasma [19]": {"system": "Plasma", "assay": "Tmax in healthy human plasma assessed as metabolite BAY 78-1789 Tmax at 80 mg, po administered as four 20 mg immediate release tablets daily for 3 days during 10 hrs overnight fasting state measured after 3 day", "format": "ADME, organism-based", "settings": "in vivo, 72 h", "how_it_was_run": "as §4"}, "Plasma [20]": {"system": "Plasma", "assay": "Cmax in healthy human plasma assessed as metabolite BAY 78-1789 Cmax at 40 mg, po administered as two 20 mg immediate release tablets daily for 3 days during 10 hrs overnight fasting state measured after 3 day", "format": "ADME, organism-based", "set-up": "dose 40 mg, route oral", "settings": "in vivo, 72 h", "how_it_was_run": "as §2"}, "Plasma [21]": {"system": "Plasma", "assay": "AUC in healthy human plasma assessed as metabolite BAY 78-1789 AUC at 80 mg, po administered as four 20 mg immediate release tablets daily for 3 days during 10 hrs overnight fasting state measured after 1 day", "format": "ADME, organism-based", "set-up": "dose 80 mg, time < 10 hr, route oral", "settings": "in vivo", "how_it_was_run": "as §5"}, "Plasma [22]": {"system": "Plasma", "assay": "Cmax in healthy human plasma assessed as metabolite BAY 78-1789 Cmax at 80 mg, po administered as four 20 mg immediate release tablets daily for 3 days during 10 hrs overnight fasting state measured after 3 day", "format": "ADME, organism-based", "set-up": "dose 80 mg, route oral", "settings": "in vivo, 72 h", "how_it_was_run": "as §2"}, "Plasma [23]": {"system": "Plasma", "assay": "Ratio of AUC (0 to infinity) for metabolite BAY 78-1789 to AUC (0 to infinity) for compound in healthy human plasma at 40 mg, po administered as single dose for 3 days measured after 1 day", "format": "ADME, organism-based", "settings": "in vivo, 24 h", "how_it_was_run": "as §3"}}}
{"compound": "C[C@@H]1[C@H](O)C[C@H]2[C@@H](C)[C@H](N3CCS(=O)(=O)CC3)O[C@@H]3O[C@]4(C)CC[C@@H]1[C@]32OO4", "values": [{"measurement": "Cmax", "setting": "Plasma [1]", "result": 74.3, "unit": "ng/mL"}, {"measurement": "t1/2", "setting": "Plasma [2]", "result": 1.69, "unit": "h"}, {"measurement": "Ratio", "setting": "Plasma [3]", "result": 0.52}, {"measurement": "Ratio", "setting": "Plasma [4]", "result": 0.47}, {"measurement": "Tmax", "setting": "Plasma [5]", "result": 2, "unit": "h"}, {"measurement": "t1/2", "setting": "Plasma [6]", "result": 1.52, "unit": "h"}, {"measurement": "Tmax", "setting": "Plasma [7]", "result": 2.5, "unit": "h"}, {"measurement": "t1/2", "setting": "Plasma [8]", "result": 1.59, "unit": "h"}, {"measurement": "AUC", "setting": "Plasma [9]", "result": 84.9, "unit": "ng·h/mL"}, {"measurement": "IC50", "setting": "Plasmodium falciparum", "result": 2.3, "unit": "ng/mL"}, {"measurement": "Ratio", "setting": "Plasma [10]", "result": 0.65}, {"measurement": "Cmax", "setting": "Plasma [11]", "result": 27.8, "unit": "ng/mL"}, {"measurement": "AUC", "setting": "Plasma [12]", "result": 294.8, "unit": "ng·h/mL"}, {"measurement": "t1/2", "setting": "Plasma [13]", "result": 1.86, "unit": "h"}, {"measurement": "Tmax", "setting": "Plasma [14]", "result": 2, "unit": "h"}, {"measurement": "AUC", "setting": "Plasma [15]", "result": 165.1, "unit": "ng·h/mL"}, {"measurement": "Cmax", "setting": "Plasma [16]", "result": 51.9, "unit": "ng/mL"}, {"measurement": "AUC", "setting": "Plasma [17]", "result": 95.9, "unit": "ng·h/mL"}, {"measurement": "t1/2", "setting": "Plasma [18]", "result": 1.83, "unit": "h"}, {"measurement": "Tmax", "setting": "Plasma [19]", "result": 2.5, "unit": "h"}, {"measurement": "Cmax", "setting": "Plasma [20]", "result": 22.5, "unit": "ng/mL"}, {"measurement": "AUC", "setting": "Plasma [21]", "result": 213.1, "unit": "ng·h/mL"}, {"measurement": "Cmax", "setting": "Plasma [22]", "result": 38.2, "unit": "ng/mL"}, {"measurement": "Ratio", "setting": "Plasma [23]", "result": 0.54}]}
